ChEMBL document CHEMBL3856209, “Novel pyrazolopyridine derivatives as potential angiogenesis inhibitors: Synthesis, biological evaluation and transcriptome-based mechanistic analysis” (Eur J Med Chem, 2016)
Calls of active or inactive are those of the source. The calls are words filed in the database; no cut-off is given here.

How the values were obtained:
[1] = Effect on total VEGFR2 levels in VEGF-165-induced serum-starved HUVEC at 2 uM preincubated for 2 hrs followed by VEGF-165 induction measured after 5 mins by Western blot analysis; format: cell-based; details: human
Summary of the method: (§1)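 Serum-starved HUVEC were given 2 µM compound or vehicle for 2 h, then VEGF-165 (50 ng/mL) or PBS for 5 min. Lysates with equal protein were run on SDS-PAGE and immunoblotted for phospho-VEGFR2 (Tyr951, 996, 1056, 1175), p-AKT Ser473, p-ERK1/2 and the total proteins. Detection was by ECL with densitometry. Phospho signals were normalized to total protein, n = 3.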

HUVEC [2] = assay: Effect on KIF20A gene expression in serum-starved HUVEC after 24 hrs by microarray analysis relative to control; format: functional, Homo sapiens
Summary of the method: (§2)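 Confluent, serum-starved HUVEC (pooled from 3–5 donors, passage ≤4) treated with 2 μM compound or vehicle with 2.5% FBS for 6 h or 24 h. Total RNA hybridized to Illumina Human-HT12 arrays. Data were background-corrected, vst-transformed and rsn-normalized. Hits called by moderated paired t-test versus DMSO-treated cells, p < 0.05 and log2 fold change >|0.5|.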

HUVEC [3] = assay: Effect on GNG12 gene expression in serum-starved HUVEC after 24 hrs by microarray analysis relative to control; format: functional, Homo sapiens; summary of the method: as §2
EA.hy 926 = assay: Antiproliferative activity against human EAhy926 cells assessed as decrease in cell viability at 0.2 to 2 uM after 24 to 48 hrs in presence of 2.5% fetal bovine serum by MTT assay; format: functional, cell-based
Summary of the method: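 EA.hy926 seeded at 4×10^3/well, adhered 24 h, and starved 4 h in 0.25% BSA medium. Then treated with compound or 0.1% v/v DMSO in medium with 2.5% FBS for 48 h. MTT 0.5 mg/mL for 4 h, A595 with 630 nm correction, cell number from a standard curve. Expressed as % of DMSO control; replicates from two independent experiments.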

Lewis lung carcinoma [4] = assay: Antitumor activity against mouse LLC cells allografted in C57BL/6 mouse assessed as tumor growth inhibition at 0.2 mg/kg, ip administered thrice a week for 2 weeks starting 24 hrs before tumor implantation measured every other day of compound dosing by electronic caliper-based method; format: functional, organism-based
Summary of the method: (§3)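 Male 6–8 week C57BL/6 mice (groups of 5–6) inoculated sc in the right flank with 5×10^5 LLC cells. Compound (0.2 mg/kg) or DMSO vehicle given ip thrice weekly for 2 weeks, starting 24 h before implantation. Tumors measured by caliper every other day. At end-point, anti-CD31 IHC (1:100) of tumor sections, with immunoreactive cells counted in six high-power fields.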

HUVEC [5] = assay: Inhibition of total protein tyrosine kinase activity in serum-starved HUVEC at 1 to 4 uM after 2 hrs; format: cell-based; details: Homo sapiens
HUVEC [6] = assay: Effect on RNU1-3 gene expression in serum-starved HUVEC after 6 hrs by microarray analysis relative to control; format: functional, Homo sapiens
Summary of the method: (§4)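 Serum-starved confluent HUVEC (pooled from 3–5 donors, passage ≤4) were treated with 2 μM compound or vehicle in 2.5% FBS for 6 h or 24 h, and total RNA was isolated. Hybridization was on Illumina Human-HT12. Data were processed with bgAdjust, vst and rsn normalization. Changes versus DMSO were called by moderated paired t-test at p < 0.05 and |log2 fold change| > 0.5.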

HUVEC [7] = assay: Effect on RNA28S5 gene expression in serum-starved HUVEC after 6 hrs by microarray analysis relative to control; format: functional, Homo sapiens; summary of the method: as §4
Lewis lung carcinoma [8] = assay: Antiangiogenic activity in mouse LLC cells allografted in C57BL/6 mouse assessed as decrease of microvessel density in tumor at 0.2 mg/kg, ip administered thrice a week for 2 weeks starting 24 hrs before tumor implantation measured post last dose by IHC analysis; format: functional, organism-based; summary of the method: as §3
HUVEC [9] = assay: Effect on RNU1-3 gene expression in serum-starved HUVEC after 24 hrs by microarray analysis relative to control; format: functional, Homo sapiens; summary of the method: as §4
[10] = biological target: Vascular endothelial growth factor receptor 2 (Homo sapiens) (UniProt P35968); assay: Inhibition of VEGF-165-induced VEGFR2 autophosphorylation in serum-starved HUVEC assessed as decrease in AKT phosphorylation at 2 uM preincubated for 2 hrs followed by VEGF-165 induction measured after 5 mins by Western blot analysis; format: cell-based; summary of the method: as §1
Mus musculus [11] = assay: Toxicity in C57BL/6 mouse allografted with mouse LLC cells assessed as effect on vital organs at 0.05 to 0.2 mg/kg, ip administered thrice a week for 2 weeks starting 24 hrs before tumor implantation by haematoxylin-eosin staining-based microscopic analysis; format: organism-based; details: in vivo
Summary of the method: (§5)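 Male C57BL/6 mice, 6–8 weeks old, in groups of 5–6, received 5×10^5 LLC cells sc in the right flank. Compound (0.05–0.2 mg/kg) or DMSO vehicle was given ip thrice weekly for 2 weeks, starting 24 h before implantation. Mice were weighed and examined clinically every other day. At end-point, kidney, lung, spleen, liver and heart sections were H&E-stained and examined microscopically.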

Mus musculus [12] = assay: Toxicity in C57BL/6 mouse allografted with mouse LLC cells at 0.05 to 0.2 mg/kg, ip administered thrice a week for 2 weeks starting 24 hrs before tumor implantation by clinical test; format: organism-based; details: in vivo; summary of the method: as §5
[13] = Antiproliferative activity against human EAhy926 cells assessed as decrease in cell viability after 24 to 48 hrs in presence of 2.5% fetal bovine serum by MTT assay; format: functional, cell-based; details: EA.hy 926
Summary of the method: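 EA.hy926 in DMEM with 2.5% FBS exposed 48 h to serial 1:2 compound dilutions spanning 0.125–50 μM. Viable cells measured by MTT (0.5 mg/mL, 4 h, A595/630 nm). IC50 (mean ± SEM) fitted by non-linear regression from eight or more points.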

HUVEC [14] = assay: Antimigratory activity in HUVEC at 0.2 to 2 uM after 6 hrs in presence of 5% fetal bovine serum by transwell assay; format: functional, cell-based; details: Homo sapiens
Summary of the method: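 Serum-starved confluent HUVEC pre-treated overnight with compound or vehicle in 5% FBS medium. Then placed in the upper chamber of 8 µm-pore Transwells (6×10^4 cells/well) and allowed to migrate 6 h toward 5% FBS or starvation medium. Migrated cells fixed, H&E stained, and counted in five fields/well; expressed as % of control; replicates from two independent experiments.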

[15] = biological target: Vascular endothelial growth factor receptor 2 (Homo sapiens) (UniProt P35968); assay: Inhibition of VEGF-165-induced VEGFR2 autophosphorylation at Tyr1175 in serum-starved HUVEC at 2 uM preincubated for 2 hrs followed by VEGF-165 induction measured after 5 mins by Western blot analysis; format: cell-based; summary of the method: as §1
HUVEC [16] = assay: Antiangiogenic activity in HUVEC assessed as inhibition of VEGF-165-induced tube formation at 0.2 to 2 uM after 24 hrs by matrigel assay; format: functional, cell-based; details: Homo sapiens
Summary of the method: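 HUVEC seeded at 2×10^4 cells/well on growth factor-reduced Matrigel after pre-starvation, then given compound or vehicle (up to 0.1% v/v DMSO), with or without VEGF-165, for 24 h. Fixed in ice-cold ethanol and stained with haematoxylin-eosin. Tube-like structures counted in at least 5 fields/well and expressed as % of vehicle control; replicates from two independent experiments.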

HUVEC [17] = assay: Effect on KIF20A gene expression in serum-starved HUVEC after 6 hrs by microarray analysis relative to control; format: functional, Homo sapiens; summary of the method: as §2
[18] = biological target: Vascular endothelial growth factor receptor 2 (Homo sapiens) (UniProt P35968); assay: Inhibition of VEGF-165-induced VEGFR2 autophosphorylation in serum-starved HUVEC assessed as decrease in ERK1/2 phosphorylation at 2 uM preincubated for 2 hrs followed by VEGF-165 induction measured after 5 mins by Western blot analysis; format: cell-based; summary of the method: as §1

Vascular endothelial growth factor receptor 2 (Homo sapiens), sequence (P35968 whole entry): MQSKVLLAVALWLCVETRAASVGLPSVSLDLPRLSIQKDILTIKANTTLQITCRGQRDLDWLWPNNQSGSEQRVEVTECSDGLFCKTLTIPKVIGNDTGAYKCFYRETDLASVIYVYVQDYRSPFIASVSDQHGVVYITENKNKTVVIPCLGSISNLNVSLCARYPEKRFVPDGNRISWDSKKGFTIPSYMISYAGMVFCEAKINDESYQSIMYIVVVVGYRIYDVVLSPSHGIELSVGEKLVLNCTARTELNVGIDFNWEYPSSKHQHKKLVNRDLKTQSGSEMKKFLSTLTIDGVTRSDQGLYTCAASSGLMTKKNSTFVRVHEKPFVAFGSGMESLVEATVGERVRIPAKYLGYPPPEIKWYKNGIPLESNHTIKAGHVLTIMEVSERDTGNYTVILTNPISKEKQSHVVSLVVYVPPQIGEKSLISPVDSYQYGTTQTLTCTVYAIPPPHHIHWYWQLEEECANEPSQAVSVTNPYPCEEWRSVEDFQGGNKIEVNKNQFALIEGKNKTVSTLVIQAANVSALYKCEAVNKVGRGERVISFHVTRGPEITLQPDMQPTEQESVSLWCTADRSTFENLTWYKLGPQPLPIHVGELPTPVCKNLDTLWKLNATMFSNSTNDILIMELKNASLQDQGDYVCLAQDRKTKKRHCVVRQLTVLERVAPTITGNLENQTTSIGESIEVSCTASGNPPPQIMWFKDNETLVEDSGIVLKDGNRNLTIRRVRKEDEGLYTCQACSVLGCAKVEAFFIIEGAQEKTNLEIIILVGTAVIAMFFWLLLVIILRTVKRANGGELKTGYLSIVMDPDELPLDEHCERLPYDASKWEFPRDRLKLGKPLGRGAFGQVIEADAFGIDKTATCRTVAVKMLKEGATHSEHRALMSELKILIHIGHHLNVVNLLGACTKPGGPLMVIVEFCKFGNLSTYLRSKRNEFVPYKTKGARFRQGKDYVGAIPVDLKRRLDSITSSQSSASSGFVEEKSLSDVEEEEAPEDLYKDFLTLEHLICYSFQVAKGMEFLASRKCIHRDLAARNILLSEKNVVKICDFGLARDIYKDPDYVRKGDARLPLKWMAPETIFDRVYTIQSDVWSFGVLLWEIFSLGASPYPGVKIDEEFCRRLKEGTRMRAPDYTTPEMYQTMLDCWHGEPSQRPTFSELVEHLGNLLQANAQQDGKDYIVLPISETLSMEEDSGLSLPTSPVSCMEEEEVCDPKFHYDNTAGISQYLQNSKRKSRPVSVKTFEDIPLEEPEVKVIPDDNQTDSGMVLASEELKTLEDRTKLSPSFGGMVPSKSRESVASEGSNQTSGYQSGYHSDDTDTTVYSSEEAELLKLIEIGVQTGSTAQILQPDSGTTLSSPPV

Row | SMILES | Activity [1] | log2FC (HUVEC [2]) | log2FC (HUVEC [3]) | Activity (EA.hy 926) | TGI (Lewis lung carcinoma [4]) | inhibition (HUVEC [5]) | log2FC (HUVEC [6]) | log2FC (HUVEC [7]) | Activity (Lewis lung carcinoma [8]) | log2FC (HUVEC [9]) | inhibition [10] | Activity (Mus musculus [11]) | Activity (Mus musculus [12]) | IC50 [13] | Activity (HUVEC [14]) | inhibition [15] | inhibition (HUVEC [16]) | log2FC (HUVEC [17]) | inhibition [18]
1 | COc1ccc(Cn2nc(-c3ccccc3)c3cc(Nc4ccc(N5CCN(C)CC5)cc4)nc(N4CCNCC4)c32)cc1 | Non-Toxic | -0.5596 | 0.1458 | Active | Active | Active | -0.5169 | -0.6261 | Active | 0.1133 | Active | Non-Toxic | Non-Toxic | 12 µM | Active | Active | Active | -0.0473 | Active
2 | COc1ccc(Cn2nc(-c3ccccc3)c3cc(Cl)nc(N4CCNCC4)c32)cc1 | Non-Toxic | -0.5549 | 0.2465 | Active | Active | Active | -0.5393 | -0.7662 | Active | -0.1906 | Active | Non-Toxic | Non-Toxic | 4.3 µM | Active | Active | Active | -0.1005 | Active
3 | COc1ccc(Cn2nc(-c3ccccc3)c3cc(Nc4ccc(N5CCN(C)CC5)cc4)nc(N4CCN(C)CC4)c32)cc1 | Non-Toxic | -0.9386 | 0.1566 | Active | Active | Active | -0.5806 | -1.164 | Active | 0.1009 | Active | Non-Toxic | Non-Toxic | 7.2 µM | Active | Active | Active | -0.1216 | Active
